Compound activity from PubChem BioAssay.
PERK inhibitor = block of dimerizer-induced PERK translation repression, primary screen, PERK inhibitor project, CHO PERK-DD cells, SEAP luminescence, HTS | Eukaryotic translation initiation factor 2-alpha kinase 3 (Homo sapiens), Q9NZJ5 | CHO PERK-DD fusion, SEAP luminescence translation reporter | inhibition, % at 5.6 µM | 220,000 tested, 0.17% active;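 active = inhibition above the mean inhibition of all tested compounds plus 3 SD, set separately per screening campaign, cut at about 2.9% in these data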;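 also: PERK kinase domain activated by AP20187 dimerizer at 100 nM; 0% = DMSO with dimerizer and 100% = rapamycin at 8.4 µM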
STAT1 activator = STAT1 signaling activators, primary screen, cell-based, HTS, luciferase reporter | AID 932, 2007 | activation (% of control), % at 5.5 µM | NIH 3T3 STAT1-luciferase reporter, IFN-gamma, luminescence; 100% = IFN-gamma alone, no compound | 200,000 tested, 2.6% active;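 active = activation above the screen-wide mean activation plus 3 SD, cut at about 130% in these data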;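 also: raw ratio to IFN-gamma control signal so 100% means no change and 0% no light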
AHR act = AHR activators, primary screen, cell-based, luminescence, luciferase reporter, human; AHR-responsive luciferase reporter cells; activation, % at 5 µM; 320,000 tested, 2.5% active; AID 2796, 2010; in the data active = activation above about 47%;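 also: 0% = vehicle wells and 100% = reference agonist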
MDM2 E3 inh = MDM2-luciferase reporter signal enhancers, primary screen, MDM2 E3 ligase inhibitor project, cell-based, luminescence, 1536-well. E3 ubiquitin-protein ligase Mdm2 (Homo sapiens), Q00987. cell-based MDM2 ubiquitination luciferase reporter, 2 h; 0 = plate control, 100 = twice control, blank-subtracted. signal enhancement, % at 5 µM. 210,000 tested, 0.11% active;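 active = signal enhancement of 30% or more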;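 also: luminescence tracks abundance of the self-degrading MDM2-luciferase fusion protein; higher signal means inhibition of MDM2 E3 ligase activity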
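Timing – 2 h compound exposure at 37 °C · Assay system – mammalian cells stably expressing self-ubiquitinating, self-degrading MDM2 E3–luciferase fusion · Amount – 2000 cells seeded into each well · Measure – % luminescence enhancement versus blank-corrected plate control mean · Measured by – SteadyLite luminescence, 15 min reagent step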
APP 5'UTR act = activators of APP 5'UTR luciferase reporter, primary screen, SH-SY5Y cells; activation, % at 2 µM; SH-SY5Y APP 5'UTR luciferase reporter, luminescence; zero percent = DMSO vehicle wells; 190,000 tested, 1% active;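 active = activation above a set limit, based on mean plus 3 SD of controls, cut at about 140% in these data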
NF-kB neuron act = activators of NF-kB expression in neurons, primary screen, cell-based, HTS; fold change at 12.5 µM; human neuronal cells, NF-kB reporter expression; hits give high values; 190,000 tested, 1.6% active; in the data active = fold change above about 3.3
An asterisk follows results filed as active; · = no result shown. Hits are enriched below; roughly 4.5% of the tested compounds scored in any of these assays.

SMILES	PERK inhibitor	STAT1 activator	AHR act	MDM2 E3 inh	APP 5'UTR act	NF-kB neuron act
COc1cc(/C=N/Nc2ccccn2)ccc1OCC(C)C	1	148*	71*	-20	91	1.5
Cn1nnc(-c2ccc(OCc3ccccc3F)cc2)n1	0	122	-8	-30	138*	7.8*
Nc1cc(-c2cccc([N+](=O)[O-])c2)[nH]n1	0	96	11	-8	7	0.84
Cc1ccc2nc(SCC3CCCCO3)[nH]c2c1 (stereo unspecified)	0	·	51*	·	·	·
CN(C)c1ccc(C=Nc2ccccc2C(N)=O)cc1	1	135*	31	-78	166*	3.7*
Cc1ccc(C2=NN=C(NC(=O)CSc3nc(C)cc(C)n3)SC2)cc1	0	96	37	-16	-3	0.98
CC(=O)N1CCN(c2ccc(NCc3ccc(-c4cccc(Cl)c4)o3)cc2)CC1	·	·	3	·	·	·
COc1cc(C)ccc1OCCCOc1ccccc1Cl	1	144*	11	-2	108	3.2
COCCNC(=O)/C(C#N)=C/C(C)=C/c1ccccc1	1	91	-5	7	-2	1.1
COc1ccc(NS(=O)(=O)c2nnc(NC(=O)c3ccccc3F)s2)cc1	·	·	-2	·	·	·
CC(C)CC(=O)Nc1ccc(-c2nc3ccccc3c(=O)[nH]2)cc1	-1	140*	6	-29	184*	1.3
Nc1c(-c2n[nH]c(=S)n2-c2ccc(Cl)cc2Cl)cnn1-c1ccccc1	-1	·	4	-4	·	·
COCc1cc(C)nc(OCC(=O)N/N=C/c2ccc(OC)c(OC)c2)c1C#N	-1	96	63*	1	0	0.77
O=C(c1ccccc1)c1cc(F)c(N2CCOCC2)cc1Cl	0	106	0	-12	11	1.3
CCN=C1NN=C(c2ccc(C)cc2)CS1	0	86	7	-17	63	1.6
CN(C)c1ccc(NC(=O)c2sc(SCC(=O)Nc3ccc(Br)cc3)nc2N)cc1	1	96	3	-4	5	0.94
COc1cc(C(=O)CSc2nccn2C)cc(OC)c1OC	·	·	47*	·	·	·
CC(C)OC(=O)/C(=C\c1ccc2c(c1)c1ccccc1n2C)NC(=O)c1ccccc1	-1	114	75*	-5	6	1
CC(=O)c1cccc(NC(=S)NC(=O)c2ccccc2C)c1	0	114	14	-25	41	1.9
CCOC(=O)C1CCN(C(=S)Nc2ccc(Cl)cc2C)CC1	3	100	1	-13	6	0.87
COc1ccc(-c2csc(NC(=O)C3CCN(C(=O)c4ccc(F)cc4)CC3)n2)cc1OC	·	·	-4	·	·	·
Cc1ccc(-c2nc3nc4ccccc4nc3n2Cc2ccco2)cc1	0	124	33	-26	181*	2.6
CCCn1cc(NC(=O)c2cc(-c3ccccc3)on2)cn1	0	130*	-2	-33	0	3.6*
Cc1ccc2c(c1)c(-c1ccccc1)nc1nncn12	0	104	53*	-7	36	1.5
Cn1nnc2cc(C(=O)Nc3ccc(Cl)cc3)ccc21	1	132*	0	0	42	1.5
SMILES	PERK inhibitor	STAT1 activator	AHR act	MDM2 E3 inh	APP 5'UTR act	NF-kB neuron act
CCC(CCC(=O)NNC(=O)Cc1ccc([N+](=O)[O-])cc1)C(=O)O (stereo unspecified)	1	·	1	-7	·	·
O=S(=O)(c1cccs1)N1CN(Cc2ccc(Cl)cc2)c2nc3ccccc3nc21	0	100	5	-11	-1	1.2
COc1ccccc1NC(=O)c1c(C)oc2c1CCCC2	0	95	60*	-4	-3	1.1
Cc1ccnc(NC(=O)c2ccc3c(c2)OCO3)c1	0	76	18	-47	206*	4.2*
Clc1c(CSc2nc3ccccc3o2)nc2ccccn12	-1	137*	16	-62	172*	5.5*
Cc1ccc2c(c1)n([O-])c1c([n+]2=O)CCCC1	1	104	7	-9	-2	1
c1ccc(-c2cnnc(N3CCCCC3)n2)cc1	1	142*	16	-19	113	1.1
c1ccc(-c2nc(-c3ccccn3)no2)cc1	1	47	11	-74	64	1.8
Cn1ncc2c(Nc3ccc(Cl)c(Cl)c3)ncnc21	·	·	5	·	·	·
Cc1nnc(NC(=O)CSc2nnc(NC(=O)C(C)(C)C)s2)s1	3	104	2	-7	-2	1.2
